pIC50: −log10 of the molar value.
How the values were obtained:
[1] = biological target: T1, Prostaglandin E synthase (Homo sapiens, UniProt O14684); experiment: Inhibition of mPGES-1 in microsomes isolated from IL-1beta-stimulated human A549 cells using PGH2 as substrate preincubated for 15 mins followed by substrate addition measured after 1 min by RP-HPLC method; format: cell-free
T1 sequence (O14684 whole entry): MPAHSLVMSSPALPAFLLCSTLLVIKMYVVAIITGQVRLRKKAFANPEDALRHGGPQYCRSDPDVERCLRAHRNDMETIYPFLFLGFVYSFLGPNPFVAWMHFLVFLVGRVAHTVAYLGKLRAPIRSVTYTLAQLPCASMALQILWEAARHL
Procedure, shortened: (§1)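 mPGES-1 source: microsomes of A549 cells stimulated 48 h with IL-1β (1 ng/ml), sonicated, spun 10,000×g 10 min then 174,000×g 1 h at 4 °C. Diluted in 0.1 M potassium phosphate pH 7.4 with 2.5 mM glutathione. Compound or DMSO vehicle added 15 min at 4 °C, then 20 µM PGH2 for 1 min at 4 °C. Stopped with FeCl2/citric acid plus 11β-PGE2. PGE2 measured by solid-phase extraction and RP-HPLC.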

[2] = biological target: T2, Prostaglandin E synthase (Homo sapiens) (UniProt O14684); experiment: Inhibition of mPGES-1 in microsomes isolated from IL-1beta-stimulated human A549 cells at 10 uM using PGH2 as substrate preincubated for 15 mins followed by substrate addition measured after 1 min by RP-HPLC method relative to control; format: cell-free; procedure, shortened: as §1
T2 sequence (whole entry): T1 sequence (O14684 whole entry)

| Compound | pIC50 [1] | inhibition [2] |
| --- | --- | --- |
| O=C(Oc1ccc2c(c1)-c1nc3nonc3nc1C2=O)c1ccccc1 | 5.62 | 70% |
| O=C(Oc1ccc2c(c1)C(=O)c1nc3nonc3nc1-2)c1ccccc1 | 5.62 | 85% |
| O=C1c2cc(O)ccc2-c2nc3nonc3nc21 |  | 15% |
| O=C1c2nc3nonc3nc2-c2cccc(O)c21 |  | 5% |
| O=C1c2ccc(O)cc2-c2nc3nonc3nc21 |  | 30% |
| O=C1c2ccccc2-c2nc3nonc3nc21 |  | 30% |
| CC(=O)O/N=C1\C=Cc2c(no[n+]2[O-])C1=O |  | 20% |
| O=C(Oc1cccc2c1C(=O)c1nc3nonc3nc1-2)c1ccccc1 | 5.34 | 70% |
